BindingDB's records for doi:10.1021/jm000269t (Amgen, 2000)

Target: T1, Neuropeptide Y receptor type 5 (Homo sapiens, UniProt Q15761)
T1 sequence (Q15761 whole entry): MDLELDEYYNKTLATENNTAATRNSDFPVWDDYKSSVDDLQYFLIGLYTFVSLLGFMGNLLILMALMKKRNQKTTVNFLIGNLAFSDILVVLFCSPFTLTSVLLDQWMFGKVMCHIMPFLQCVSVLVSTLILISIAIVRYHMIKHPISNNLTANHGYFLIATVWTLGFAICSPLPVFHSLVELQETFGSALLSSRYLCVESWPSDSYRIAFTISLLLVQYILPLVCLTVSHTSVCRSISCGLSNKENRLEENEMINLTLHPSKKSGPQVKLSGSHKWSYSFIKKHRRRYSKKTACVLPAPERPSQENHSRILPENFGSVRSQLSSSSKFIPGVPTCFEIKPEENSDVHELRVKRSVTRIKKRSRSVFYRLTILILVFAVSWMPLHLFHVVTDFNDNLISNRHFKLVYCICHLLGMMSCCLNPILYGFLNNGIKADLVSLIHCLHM
Assay: Affinity for human neuropeptide Y receptor Y5, binding was evaluated in an in vitro radioligand [125I]PYY binding assay
Method in brief: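 HEK 293 cells expressing human Y5 receptor, harvested in PBS and homogenized in sucrose buffer; membranes washed by repeated 48000g spins and resuspended in MEM/Earle's assay buffer (25 mM HEPES, 0.1% BSA, STI, Pefabloc, pH 7.4). Membranes (200 µg tissue) incubated with compounds and 0.15 nM [125I]PYY, 2 h at 30 °C. Nonspecific binding defined with 1 µM PYY. Filtration read-out; IC50 by nonlinear regression, averaging at least two 6-point curves.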

Structure (SMILES) | IC50
Cc1ccc(-c2cc3nc(C)nc(N4CCCCC4)c3[nH]2)cc1 [2-Methyl-4-piperidin-1-yl-6-p-tolyl-5H-pyrrolo[3,2-d]pyrimidine] | 500 pM
Cc1nc(N2CCCCC2)c2[nH]c(-c3ccc(C)o3)cc2n1 [2-Methyl-6-(5-methyl-furan-2-yl)-4-piperidin-1-yl-5H-pyrrolo[3,2-d]pyrimidine] | 500 pM
